Laboratory results taken from publication PMC2984665 (Phytochemistry, 2010).

Legend:
[1] = stability of the isolated pure compounds on storage; format: physicochemical; details: pure isolated compound; decomposition followed by discoloration and LC-MS
[2] = target: serine protease chymotrypsin (Bos taurus, UniProt P00766); experiment: chymotrypsin chemiluminescent assay with and without detergent; format: biochemical; details: read-out: IC50, inhibition of chymotrypsin; without detergent
Procedure, shortened: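 Serine protease chymotrypsin, standard chemiluminescent read-out. Each test compound run in parallel without detergent and with 0.01% (v/v) Triton added, to screen for aggregation-based inhibition; IC50 derived under each condition.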

Row | Substance | stability after isolation in pure form [1] | IC50 [2]
1 | Sebestenoid B [Compound 2] | decomposed rapidly | 
2 | Sebestenoid C [Compound 3] | stable | 33 µM
3 | Sebestenoid D [Compound 4] | decomposed rapidly | 27 µM
4 | Sebestenoid A [Compound 1] | stable | 
